Compound activity from PubChem BioAssay.
Only some compounds are listed: those with a hit (about 1% of all), similar ones and a draw of the others.
Hep lipid drop: modulators of hepatic lipid droplet formation; AML12 mouse hepatocytes, oleate lipid droplets, BODIPY imaging; inhibition, % at 6.5 µM; 240,000 tested, 0.4% active; AID 1656;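 active = lipid droplet intensity inhibited by at least 50%, with more than 500 cells counted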
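Assay system: AML12 mouse liver cells | Compound dosing: One dose, 6.5 µM compound | Read-out basis: Droplet intensity reduction, % inhibition | Measured by: Fluorescence imaging, 20x objective, two fields per well | Schedule: Overnight treatment with compound plus oleate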
pCIP destab: compounds decreasing mouse p/CIP protein stability; F442A p/CIP-EGFP cells, EGFP fluorescence, 16 h; decrease of EGFP signal, % at 10 µM; 290,000 tested, 0.01% active;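 active = EGFP signal decrease of at least 30% at 10 µM or well 3 SD below plate mean, unless failing retest; inactive = the rest, including hits failing retest or dose response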
Arr AP2 block: inhibitors of human beta-arrestin and AP2 interaction. FITC-arrestin peptide / GST-AP2 beads, flow cytometry; AP2 beta2 appendage carries R879A mutation. inhibition, % at 10 µM. 340,000 tested, 0.31% active;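 active = inhibition above a set limit, near 3 SD of compounds lacking own fluorescence, cut at about 54% in these data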;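 note: plate controls were DMSO wells for no effect and 5 µM unlabelled arrestin peptide for full effect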
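Assay system: GST-AP2 R879A bound to glutathione beads, E. coli-expressed; Medium: PBS with 0.05% Tween 20 and 0.1% BSA; Also added: fluorescein-tagged arrestin peptide at 50 nM final; Timing: 12 min plus 1 h, RT; Measured by: flow cytometry, FL1 (488/535 nm); Evaluation: percent drop in bead-associated FITC signal.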
Fh CTSL1 inh: counter-screen for PFM18AAP inhibitors: inhibitors of F. hepatica cathepsin L1; recombinant F. hepatica cathepsin L1, Z-Leu-Arg-MCA fluorescence; inhibition, % at 5.96 µM; 300,000 tested, 0.49% active;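 active = inhibition above the mean of all tested compounds plus 3 SD, set per screening campaign, cut at about 17% in these data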;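 note: 0% = plate median of test compound wells and 100% = 1 µM Z-Phe-Ala-diazomethylketone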
* = called active by the depositor.

`CN(C)C=NC(=O)c1cc(C(=O)c2ccc(Cl)cc2)c[nH]1` gave Hep lipid drop 3.5, pCIP destab -4.9, Arr AP2 block 14.1 and Fh CTSL1 inh 17.6*.
`CCOc1ccc(Br)cc1S(=O)(=O)Nc1ccc(Cl)c(S(=O)(=O)N(CC)c2ccccc2)c1` gave Hep lipid drop -2.4, pCIP destab 0.3, Arr AP2 block 6.9 and Fh CTSL1 inh 16.7*.
`N#CC1=C(N)OC2=C(CCc3ccccc32)C1c1ccccc1` (stereo not drawn) gave Hep lipid drop 100.8*, pCIP destab -0.9, Arr AP2 block 7.2 and Fh CTSL1 inh 3.0.
For NC(=O)c1ccc(-n2nnnc2SCC(=O)Nc2ccccc2)cc1 the results were Hep lipid drop 19.6, pCIP destab -4.4, Arr AP2 block 5.0 and Fh CTSL1 inh -1.9.
`Cn1c(=O)n(C)c2cc(/C=N/NC(N)=S)ccc21` gave Hep lipid drop -19.5, pCIP destab 7.7, Arr AP2 block 51.4 and Fh CTSL1 inh 32.7*.
For CCc1onc(C)c1C(=O)Nc1ccc2c(c1)OCO2 the results were Hep lipid drop 2.7, pCIP destab -1.8, Arr AP2 block 3.9 and Fh CTSL1 inh 18.7*.
For Clc1ccc(C2=NN(c3ccccc3)C(c3ccco3)C2)cc1 (stereo not drawn) the results were Hep lipid drop 29.8, pCIP destab 4.1, Arr AP2 block 5.7 and Fh CTSL1 inh 0.5.
Cc1ccc2nc(SCC(=O)N3CCCC3)nc(=O)n2c1 was read as Arr AP2 block 2.3 and Fh CTSL1 inh 5.9.
CCOc1ccc(CCNC(=O)Cn2ccc3ccccc3c2=O)cc1OCC was read as Hep lipid drop 50.0*, pCIP destab -2.6, Arr AP2 block 26.7 and Fh CTSL1 inh 3.8.
Screening CC(C)CCOC(=O)/C(=C/c1ccco1)NC(=O)/C=C/c1ccccc1 returned pCIP destab -2.0, Arr AP2 block -3.5 and Fh CTSL1 inh 22.2*.
Screening CC(C)CC(C(=O)Nn1cnnc1)N1C(=O)c2ccccc2C1=O (stereo not drawn) returned pCIP destab -10.3, Arr AP2 block -8.5 and Fh CTSL1 inh 23.2*.
Screening Cn1c(=O)c2c(nc(SCCCO)n2Cc2ccccc2Cl)n(C)c1=O returned Hep lipid drop -7.1, pCIP destab -0.5, Arr AP2 block 4.7 and Fh CTSL1 inh 1.1.
Screening CCn1c(C)nc2cc(C(=O)NNC(=O)Nc3cccc(Cl)c3)ccc21 returned Hep lipid drop 3.1, pCIP destab 4.2, Arr AP2 block -2.7 and Fh CTSL1 inh -0.3.
Screening Cc1ccc(NC(=S)c2nc3ccccc3[nH]2)cc1 returned pCIP destab -17.4, Arr AP2 block 3.6 and Fh CTSL1 inh 3.1.
Screening CN(C)c1ccc([N+](=O)[O-])cc1C(=O)NCC(c1ccco1)N(C)C (stereo not drawn) returned Hep lipid drop -6.9, pCIP destab -8.5, Arr AP2 block -2.4 and Fh CTSL1 inh 4.8.
`Cc1c(NS(=O)(=O)c2cccc(C(=O)NCc3ccc(Cl)cc3)c2)c(=O)n(-c2ccccc2)n1C` gave Hep lipid drop 4.4, pCIP destab 5.9, Arr AP2 block 13.9 and Fh CTSL1 inh -1.7.
`Cn1c(SCC(=O)CC(=O)Nc2ccccc2)nnc1-c1ccc(O)cc1` gave Hep lipid drop 4.0, pCIP destab 5.4, Arr AP2 block -10.1 and Fh CTSL1 inh 26.5*.
CCC(=O)OCCNc1cc(SCCC(=O)OC)c2nonc2c1[N+](=O)[O-] was read as Hep lipid drop 8.8, pCIP destab 3.5, Arr AP2 block 32.0 and Fh CTSL1 inh -0.5.
Screening COc1ccc(-c2ncnc(C(F)(F)F)c2-c2csc(C)n2)c(O)c1 returned Hep lipid drop 47.6, pCIP destab 4.5, Arr AP2 block -10.3 and Fh CTSL1 inh 18.4*.
C#CC(=O)N(c1cccc(OC)c1)C(C(=O)NC1CCCC1)c1cccs1 (stereo not drawn) was read as pCIP destab 0.9, Arr AP2 block 2.8 and Fh CTSL1 inh 11.0.
Cc1cc(C(=O)OCC(=O)NCc2ccco2)c(C)o1 was read as Hep lipid drop -2.0, pCIP destab -13.4, Arr AP2 block 8.1 and Fh CTSL1 inh -0.8.
